The source made the active and inactive calls. The calls are words filed in the database; no cut-off is given here.
What was measured:
MDA-MB-231 [1] = assay: Downregulation of c-MET mRNA expression in human MDA-MB-231 cells at 50 uM measured for 48 to 72 hrs by RT-qPCR analysis; format: functional, cell-based; settings: time 48-72 hrs
Procedure, shortened: (§1)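 MDA-MB-231 or SMYD3-knockout (CRISPR/Cas9) MDA-MB-231 cells in DMEM/10% FBS treated 48 h with 0.5–50 μM compound, or 72 h with reference inhibitor at 10–50 μM; DMSO control. Total RNA extracted with TRI reagent, CDK2, c-MET, FN1 and N-CAD transcripts measured by RT-qPCR and quantified by the ddCT method.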

MDA-MB-231 [2] = assay: Downregulation of N-cadherin mRNA expression in human MDA-MB-231 cells at 50 uM measured for 48 to 72 hrs by RT-qPCR analysis; format: functional, cell-based; settings: time 48-72 hrs; procedure, shortened: as §1
MDA-MB-231 [3] = assay: Downregulation of FN1 mRNA expression in human MDA-MB-231 cells at 50 uM measured for 48 to 72 hrs by RT-qPCR analysis; format: functional, cell-based; settings: time 48-72 hrs; procedure, shortened: as §1
[4] = molecular target: T1, Histone-lysine N-methyltransferase SMYD3 (Homo sapiens) (UniProt Q9H7B4); assay: Inhibition of full length recombinant SMYD3 (unknown origin) at 50 uM measured for 1 hr by LC-ESI-MS analysis relative to control
T1 sequence (whole entry): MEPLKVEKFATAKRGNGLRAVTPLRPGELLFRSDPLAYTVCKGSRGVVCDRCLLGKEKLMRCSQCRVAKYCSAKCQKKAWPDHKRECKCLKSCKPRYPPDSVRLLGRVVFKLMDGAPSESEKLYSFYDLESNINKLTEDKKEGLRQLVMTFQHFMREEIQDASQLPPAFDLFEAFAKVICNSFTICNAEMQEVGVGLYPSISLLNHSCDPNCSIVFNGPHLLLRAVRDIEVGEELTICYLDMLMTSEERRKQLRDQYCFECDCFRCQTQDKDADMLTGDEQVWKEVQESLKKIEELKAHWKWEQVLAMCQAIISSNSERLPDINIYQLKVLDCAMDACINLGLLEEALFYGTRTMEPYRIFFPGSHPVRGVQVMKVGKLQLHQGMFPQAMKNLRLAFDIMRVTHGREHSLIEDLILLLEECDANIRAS
Procedure, shortened: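 SMYD3 preincubated 1 h at 23 °C with compound (SMYD3 5 μM, compound 50 μM, 2% DMSO), or at 5 μM compound for 1 or 24 h. Stopped with H2O/AcCN/FA, peptide methylation quantified by LC-ESI-MS. Duplicate.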

[5] = molecular target: T1, Histone-lysine N-methyltransferase SMYD3 (Homo sapiens); assay: Inhibition of full length recombinant SMYD3 (unknown origin) at 5 uM measured at 24 hrs by LC-ESI-MS analysis relative to control
MDA-MB-231 [6] = assay: Downregulation of CDK2 mRNA expression in human MDA-MB-231 cells at 50 uM measured for 48 to 72 hrs by RT-qPCR analysis; format: functional, cell-based; settings: time 48-72 hrs; procedure, shortened: as §1
[7] = molecular target: T2, Histone-lysine N-methyltransferase SMYD3 (Homo sapiens, UniProt Q9H7B4); assay: Inhibition of full length recombinant SMYD3 (unknown origin) measured at 24 hrs
T2 sequence (Q9H7B4 whole entry): T1 sequence (whole entry)

[8] = molecular target: T1, Histone-lysine N-methyltransferase SMYD3 (Homo sapiens); assay: Binding affinity to full length recombinant SMYD3 (unknown origin) overexpressed in Escherichia coli Rosetta cells assessed as inactivation constant measured after 1 hr by LC-MS analysis
[9] = molecular target: T1, Histone-lysine N-methyltransferase SMYD3 (Homo sapiens); assay: Inhibition of SMYD3 in human MDA-MB-231 cells assessed as decrease in ERK1/2 phosphorylation upto 5 uM by immunoblotting analysis; format: cell-based; settings: time 48-72 hrs, TDE = time-dependent effect
Procedure, shortened: (§2)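 HCT116 or MDA-MB-231 cells treated with compound, DMSO as control. Whole-cell lysates in Tris/EDTA/NaCl/1% Triton X-100 with protease and phosphatase inhibitors. 20 μg protein run on 7.5% SDS-PAGE and blotted to nitrocellulose, probed for phospho-ERK1/2 (Thr202/Tyr204), total ERK1/2 and cleaved PARP, with actin as loading control.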

MDA-MB-231 [10] = assay: Effect on FN1 mRNA expression in SMYD3 knockout human MDA-MB-231 cells at 0.5 to 5 uM measured for 48 to 72 hrs by RT-qPCR analysis; format: functional, cell-based; settings: dose 0.5-5 µM, time 48-72 hrs; procedure, shortened: as §1
MDA-MB-231 [11] = assay: Downregulation of C-MET mRNA expression in human MDA-MB-231 cells at 0.5 uM by RT-qPCR analysis; format: functional, cell-based; procedure, shortened: as §1
MDA-MB-231 [12] = assay: Effect on c-MET mRNA expression in SMYD3 knockout human MDA-MB-231 cells at 0.5 to 5 uM measured for 48 to 72 hrs by RT-qPCR analysis; format: functional, cell-based; settings: dose 0.5-5 µM, time 48-72 hrs; procedure, shortened: as §1
[13] = molecular target: T1, Histone-lysine N-methyltransferase SMYD3 (Homo sapiens); assay: Inhibition of SMYD3 in human MDA-MB-231 cells assessed as decrease in cleaved PARP level at 5 uM measured for 48 to 72 hrs by immunoblotting analysis; format: cell-based; settings: time 48-72 hrs; procedure, shortened: as §2
[14] = molecular target: T1, Histone-lysine N-methyltransferase SMYD3 (Homo sapiens); assay: Binding affinity to full length recombinant SMYD3 (unknown origin) overexpressed in Escherichia coli Rosetta cells assessed as covalent adduct formation by SPR analysis
Procedure, shortened: (§3)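 SPR on Biacore X100 at 15 °C: SMYD3 amine-coupled on CM5 chips at 6500–10000 RU, immobilised in HBS-T pH 7.4. Analysis buffer Tris-HCl 50 mM, NaCl 150 mM, 2 mM DTT, 0.05% Tween-20, 2% DMSO, pH 8.0, with or without SAM at saturating concentration. Equilibrium responses solvent-corrected.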

[15] = molecular target: T1, Histone-lysine N-methyltransferase SMYD3 (Homo sapiens); assay: Binding affinity to full length recombinant SMYD3 (unknown origin) overexpressed in Escherichia coli Rosetta cells assessed as Kinact/Ki ratio measured after 1 hr by LC-MS analysis
[16] = molecular target: T1, Histone-lysine N-methyltransferase SMYD3 (Homo sapiens); assay: Inhibition of SMYD3 in human HCT-116 cells assessed as decrease in ERK1/2 phosphorylation measured for 48 to 72 hrs by immunoblotting analysis; format: cell-based; settings: dose <= 5.0 µM, time 48-72 hrs; procedure, shortened: as §2
[17] = molecular target: T1, Histone-lysine N-methyltransferase SMYD3 (Homo sapiens); assay: Binding affinity to full length recombinant SMYD3 (unknown origin) at Cys186 residue overexpressed in Escherichia coli Rosetta cells assessed as covalent adduct formation at 1 to 100 uM measured after 1 hr by LC-MS analysis relative to control; settings: dose 1-100 µM
Procedure, shortened: (§4)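 Recombinant SMYD3 expressed in E. coli Rosetta 2, final 10 μM, incubated at 23 °C in Tris 50 mM pH 8.0, 75 mM NaCl with compound at final 1, 10 or 100 μM, or equimolar 10 μM with sampling at 0–24 h. Samples DTT-denatured at 56 °C, iodoacetamide-alkylated, digested overnight with trypsin plus chymotrypsin at 30 °C, then analysed by LC-MS/MS on Q-ToF for adducted peptides. Triplicate.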

[18] = molecular target: T1, Histone-lysine N-methyltransferase SMYD3 (Homo sapiens); assay: Inhibition of SMYD3 in human MDA-MB-231 cells assessed as decrease in ERK1/2 phosphorylation measured for 48 to 72 hrs by immunoblotting analysis; format: cell-based; settings: dose <= 5.0 µM, time 48-72 hrs; procedure, shortened: as §2
[19] = molecular target: T1, Histone-lysine N-methyltransferase SMYD3 (Homo sapiens); assay: Inhibition of SMYD3 in human HCT-116 cells assessed as decrease in ERK1/2 phosphorylation upto 5 uM by immunoblotting analysis; format: cell-based; settings: time 48-72 hrs, TDE = time-dependent effect; procedure, shortened: as §2
MDA-MB-231 [20] = assay: Effect on CDK2 mRNA expression in SMYD3 knockout human MDA-MB-231 cells at 0.5 to 5 uM measured for 48 to 72 hrs by RT-qPCR analysis; format: functional, cell-based; settings: dose 0.5-5 µM, time 48-72 hrs; procedure, shortened: as §1
[21] = molecular target: T1, Histone-lysine N-methyltransferase SMYD3 (Homo sapiens); assay: Inhibition of SMYD3 in human HCT-116 cells assessed as increase in cleaved PARP level at 5 uM measured for 48 to 72 hrs by immunoblotting analysis; settings: time 48-72 hrs
[22] = molecular target: T1, Histone-lysine N-methyltransferase SMYD3 (Homo sapiens); assay: Binding affinity to full length recombinant SMYD3 (unknown origin) at Cys186 residue overexpressed in Escherichia coli Rosetta cells assessed as covalent adduct formation at 1 to 100 uM by LC-MS analysis; settings: dose 1-100 µM, time <= 24.0 hrs, TDE = time-dependent effect; procedure, shortened: as §4
[23] = molecular target: T1, Histone-lysine N-methyltransferase SMYD3 (Homo sapiens); assay: Binding affinity to full length recombinant SMYD3 (unknown origin) at Cys186 residue overexpressed in Escherichia coli Rosetta cells assessed as covalent adduct formation measured for 24 hrs by LC-MS analysis; settings: dose 1-100 µM; procedure, shortened: as §4
[24] = molecular target: T1, Histone-lysine N-methyltransferase SMYD3 (Homo sapiens); assay: Binding affinity to full length recombinant SMYD3 (unknown origin) at Cys186 residue overexpressed in Escherichia coli Rosetta cells assessed as covalent adduct formation at 1 to 100 uM measured for 24 hrs by LC-MS analysis relative to control; settings: dose 1-100 µM; procedure, shortened: as §4
[25] = Stability in human plasma measured at 6 hrs by LC-MS analysis; format: ADME, cell-free
Procedure, shortened: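 Compound spiked to final 10 μM into healthy-volunteer human plasma and held at 37 °C with gentle agitation. At 0–360 min, proteins precipitated with ice-cold acetonitrile containing propranolol internal standard. Supernatant dried, reconstituted, analysed by LC-MS with SIM (m/z 312; IS 260). Analyte/IS peak-area ratio followed over time, relative to time 0.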

[26] = molecular target: T2, Histone-lysine N-methyltransferase SMYD3; assay: Binding affinity to full length recombinant SMYD3 (unknown origin) overexpressed in Escherichia coli Rosetta cells assessed as dissociation constant by SPR analysis; procedure, shortened: as §3
MDA-MB-231 [27] = assay: Effect on N-cadherin mRNA expression in SMYD3 knockout human MDA-MB-231 cells at 0.5 to 5 uM measured for 48 to 72 hrs by RT-qPCR analysis; format: functional, cell-based; settings: dose 0.5-5 µM, time 48-72 hrs; procedure, shortened: as §1
MDA-MB-231 [28] = assay: Downregulation of CDK2 mRNA expression in human MDA-MB-231 cells at 0.5 uM by RT-qPCR analysis; format: functional, cell-based; procedure, shortened: as §1
[29] = molecular target: T2, Histone-lysine N-methyltransferase SMYD3; assay: Binding affinity to full length recombinant SMYD3 (unknown origin) overexpressed in Escherichia coli Rosetta cells assessed as inhibition constant measured after 1 hr by LC-MS analysis
[30] = molecular target: T1, Histone-lysine N-methyltransferase SMYD3 (Homo sapiens); assay: Inhibition of SMYD3 in human HCT-116 cells assessed as decrease in cleaved PARP level at 5 uM measured for 48 to 72 hrs by immunoblotting analysis; format: cell-based; settings: time 48-72 hrs; procedure, shortened: as §2
MDA-MB-231 [31] = assay: Antiproliferative activity against in human MDA-MB-231 cells assessed as reduction in cell viability measured after 48 hrs by trypan blue staining based phase contrast microscopic analysis; format: functional
Procedure, shortened: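 MDA-MB-231 cells in DMEM with 10% FBS and penicillin/streptomycin at 37 °C, 5% CO2, treated 48 h at 5 μM (vehicle 0.5% DMSO, DMSO control). Floating plus trypsinized adherent cells pooled, mixed with 0.01% trypan blue, unstained and stained cells counted by phase-contrast microscopy, % viable cells calculated. Mean ± SD, n=3.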

| Structure (SMILES) | inhibition [4] | inhibition [5] | IC50 [7] | inhibition [9] | inhibition [13] | Activity [14] | inhibition [16] | inhibition [18] | inhibition [19] | Activity [23] | Kd [26] | other results |
| --- | --- | --- | --- | --- | --- | --- | --- | --- | --- | --- | --- | --- |
| O=C1Cc2cc(C(=O)N[C@H]3C[C@H]4CC[C@@H](C3)C4S(=O)(=O)CC3CCN(CCCC(F)(F)F)CC3)c(Cl)cc2N1 (some centres not stated) | 100% | 50.2% | 0.689 µM | – | – | – | – | – | – | – | – | Activity (MDA-MB-231 [1]): Active; Activity (MDA-MB-231 [2]): Active; Activity (MDA-MB-231 [3]): Active; Activity (MDA-MB-231 [6]): Active |
| NC1CCN(C(=O)c2cc(C3CC3)on2)CC1 | 5% | – | – | – | – | – | – | – | – | – | – | – |
| O=C(NC1CCN(C(=O)CCl)CC1)c1cc(C2CC2)on1 | 92.1% | 85.6% | 0.37 µM | Tde | Active | Active | Dose-Dependent Effect | Dose-Dependent Effect | Tde | Dose-Dependent Effect | 13 µM | Kinact [8]: 4.49 10^-4/s; Activity (MDA-MB-231 [10]): inactive; Activity (MDA-MB-231 [11]): Active; Activity (MDA-MB-231 [12]): inactive; Ratio [15]: 73.5 M⁻¹ s⁻¹; Activity [17]: 50%; Activity (MDA-MB-231 [20]): inactive; inhibition [21]: Active; Activity [22]: Tde; Activity [24]: 100%; remaining at 6 h [25]: 76%; Activity (MDA-MB-231 [27]): inactive; Activity (MDA-MB-231 [28]): Active; Ki [29]: 6.11 µM |
| O=C(NC1CCNCC1)c1cc(C2CC2)on1 | 29.1% | – | – | Tde | inactive | – | Dose-Dependent Effect | Dose-Dependent Effect | Tde | – | 32 µM | inhibition [30]: inactive; Activity (MDA-MB-231 [31]): inactive |
| Cc1cc(C(=O)N2CCC(NC(=O)CCl)CC2)no1 | < 5% | – | – | – | – | inactive | – | – | – | – | – | – |
| O=C(CCl)NC1CCN(C(=O)c2cc(C3CC3)on2)CC1 | 14% | – | – | – | – | Active | – | – | – | Dose-Dependent Effect | – | – |

Reference: ChEMBL document CHEMBL5352425, “Discovery of the 4-aminopiperidine-based compound EM127 for the site-specific covalent inhibition of SMYD3” (Eur J Med Chem, 2022)
